Consider 17 molecules from ChEMBL document CHEMBL1129584, “3,3-Dialkyl- and 3-alkyl-3-benzyl-substituted 2-pyrrolidinones: a new class of anticonvulsant agents” (J Med Chem, 1996).

Usually TD50 stands for the dose at which the toxic effect under study appears in half of the subjects. Usually IC50 stands for the concentration at which inhibition is half-maximal. One may read the ED50 as the midpoint of the dose-response relation.

Data set [1] is described as follows: Neurotoxicity in mice was assessed by rotarod test. The following applies: mouse, in vivo. It counts as toxicity.
In data set [2] the target is GABA-A receptor; anion channel. Description: Binding affinity for Gamma-aminobutyric acid A receptor from rat brain in the presence of radioligand [35S]- TBPS. Summed up:
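[35S]TBPS displacement in rat brain membranes (picrotoxin site of GABA-A receptors). Compounds dissolved in DMSO, final DMSO ≤2.5%. IC50 from at least three experiments in triplicate, mean ± SEM.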

A short description of data set [3]: Protective index, measure of ratio of TD50 and ED50 of MES. It is filed as functional. Summed up:
(§1)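 Protective index calculated as TD50 (rotorod) divided by ED50 in the PTZ or MES mouse seizure test.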

Data set [4] in a line: Protective index, measure of ratio of TD50 and ED50. It is filed as functional. Summed up: as §1
Data set [5] is filed under the species Mus musculus. Description: Anticonvulsant activity in mice against pentylenetetrazole (PTZ) induced clonic seizures. It is filed as functional. In outline: (§2)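 At least four groups of six mice each. Where these could not be calculated, the […] and lowest all-protected doses are given instead.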
In data set [6] the target is T1, GABA-A receptor; anion channel (Rattus norvegicus) (UniProt O09028+P15431+P18506+P18508+P19969+P20236+P23574+P23576+P28471+P28473+P30191+P62813+P63079+P63138+Q91ZM7+Q9ES14). Description: Induced percentage potentiation of 3 uM GABA-mediated current at rat brain Gamma-aminobutyric acid A receptor (8 cells). It counts as functional.
The nature of data set [7]: Protective index, measure of ratio of TD50 and ED50 of PTZ. It is filed as functional. Summed up:
as §1

For data set [8], the target named is T1, GABA-A receptor; anion channel (Rattus norvegicus). Description: Induced percentage potentiation of 3 uM GABA-mediated current at rat brain Gamma-aminobutyric acid A receptor (8 cells) at 1 mM in the presence of 3 mM alpha-IMGBL (picrotoxin antagonist). It is filed as functional.
Data set [9] has the same target. Description: Antagonism (300 uM) induced potentiation of 3 uM Gamma-aminobutyric acid A receptor mediated current by picrotoxin antagonist (alpha-IMGBL) at a dose 3 mM on 5 rat brain cells. It is filed as functional, tissue-based. Set-up: scale not given: the % may be the effect or the level left.
For data set [10], the species on record is Mus musculus. Description: Anticonvulsant activity in mice against maximal electroshock (MES) induced tonic hindlimb seizures. It is filed as functional. Summed up:
as §2
On the technique in general: In the maximal electroshock model the usual endpoint is tonic extension of the hind limbs.

Consider `O=C1CCCN1` [2-PYRROLIDONE], for which the TD50 in data set [1] was > 900 mg/kg.
Turning to `O=C1NCCC1Cc1ccccc1` (stereo unspecified), the IC50 in [2] came out at 2.44 mM. Further, the PI in data set [3] amounted to 3.51. Further, the TD50 in [1] is 144 mg/kg.
Turning to `O=C1NCCC12CCCC2`, in data set [2], the half-maximal inhibitory concentration (IC50) is 12.1 mM. In data set [1], this molecule registered a TD50 of 307 mg/kg.
As for `CCC1(c2ccccc2)C(=O)NC(=O)NC1=O` [PHENOBARBITAL], the PI in [4] was 4. The same molecule yielded an ED50 in data set [5] of 22 mg/kg.
`CC1CCNC1=O` (stereo unspecified): the TD50 in data set [1] is > 900 mg/kg.
On to `CCCC(CCC)C(=O)O` [VALPROIC ACID], for which the PI in [4] was found to be 2.12. Besides, in data set [5], the median effective dose (ED50) was 133 mg/kg.
As to `CCC1(C)CCNC1=O` (stereo unspecified), the concentration for half-maximal inhibition (IC50) in data set [2] was determined as 12.1 mM.
The same measure, in the same setting: the figure for `O=C1CCCS1` [THIOBUTYROLACTONE] is 0.33 mM.
Turning to `CC(C)(C)C1(C)CCNC1=O` (stereo unspecified), the half-inhibitory concentration (IC50) in data set [2] amounted to 3.26 mM. Further, in data set [1], the TD50 was > 300 mg/kg.
Consider `CCC1(CC)CCNC1=O`, for which the Activity in [6] was 137%; in data set [8] it was 108%. Moreover, the half-maximal inhibitory concentration (IC50) in [2] stood at 5.81 mM. In [7], the PI is 5.65. Also, in data set [1], the TD50 was found to be 260 mg/kg.
Turning to `CCC1CCNC1=O` (stereo unspecified), the concentration for half-maximal inhibition (IC50) in data set [2] worked out at 48.1 mM.
Regarding `CCC1(C)CC(=O)NC1=O` (stereo unspecified) [ETHOSUXIMIDE], in [4], the PI turned out to be 2.35. This molecule also came in with an ED50 in data set [5] of 161 mg/kg.
Take `CC1(Cc2ccccc2)CCNC1=O` (stereo unspecified): the IC50 in data set [2] was 0.85 mM.
Turning to `CCC1(Cc2ccccc2)CCNC1=O` (stereo unspecified), the Activity in data set [9] was determined as 98%.
As to `CCC1(C(C)C)CCNC1=O` (stereo unspecified), the IC50 in data set [2] is 2.62 mM. For the same molecule, the TD50 in data set [1] is 207 mg/kg.
Take `CC(C)C1(C)CCNC1=O` (stereo unspecified): the concentration for half-maximal inhibition (IC50) in [2] was determined as 6.86 mM.
On to `CC1(C)CCNC1=O`, for which the ED50 in data set [10] was > 600 mg/kg. Further, the IC50 in [2] was determined as 32.4 mM. Also, the TD50 in data set [1] was > 600 mg/kg.
